From ChEMBL document CHEMBL2396613, “Anti-leishmanial evaluation of C2-aryl quinolines: mechanistic insight on bioenergetics and sterol biosynthetic pathway of Leishmania braziliensis” (Bioorg Med Chem, 2013)
Activity calls are given as the source filed them. The calls are words filed in the database; no cut-off is given here.

Key:
Leishmania braziliensis [1] = test: Antileishmanial activity against promastigotes of Leishmania (V.) braziliensis MHOM/CO/87/UA301 after 96 hrs by MTT assay; format: functional, organism-based; details: MHOM/CO/87/UA301, 96 h
Leishmania braziliensis [2] = test: Effect on sterol biosynthesis in Leishmania (V.) braziliensis MHOM/CO/87/UA301 assessed as endogenous 14-desmethyl 5-dehydroepisterol level at 6 uM (reference value: 63.7 +/- 1.02%)
Leishmania braziliensis [3] = test: Effect on sterol biosynthesis in Leishmania (V.) braziliensis MHOM/CO/87/UA301 assessed as exogenous cholesterol level at 6 uM (reference value: 13.6 +/- 0.51%)
Leishmania braziliensis [4] = test: Antileishmanial activity against amastigotes of Leishmania (V.) braziliensis MHOM/CO/87/UA301 infected in BMDM assessed as reduction of intracellular amastigotes after 96 hrs by Giemsa staining; format: functional, organism-based; details: MHOM/CO/87/UA301, BMDM
Summary of the method: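 Mouse bone-marrow macrophages, differentiated in L-929 conditioned medium, were mixed 1:10 with promastigotes in DMEM + 10% FBS. Co-cultures sat on glass coverslips for 18 h at 37 °C, 5% CO2. Medium was then replaced with compound-containing medium for 96 h. Cells were Giemsa-stained and counted. EC50 was based on the number of amastigotes per macrophage; triplicate.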

[5] = Cytotoxicity against mouse BMDM at 20 to 100 uM after 96 hrs by MTT assay
Leishmania braziliensis [6] = test: Induction of acidocalcisomes alkalinization in Leishmania (V.) braziliensis MHOM/CO/87/UA301 at 6 uM up to 1200 seconds using acridine orange staining; format: functional, organism-based
Summary of the method: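 Promastigotes (10⁹ cells/mL), washed twice in KCl/Tris buffer, were loaded with 2 μM acridine orange for 5 min at 29 °C. Fluorescence (ex 488, em 530 nm) was recorded in a stirred cuvette at 29 °C.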

[7] = Cytotoxicity against mouse BMDM after 96 hrs by MTT assay
Summary of the method: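 Host-cell MTT test on mouse bone-marrow-derived macrophages (L-929 conditioned medium): 5000 cells/well were exposed to 100, 200 and 300 μM. MTT was added, cells were lysed with acidic isopropanol and read at 570 nm.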

Leishmania braziliensis [8] = test: Reduction of mitochondrial membrane potential in Leishmania (V.) braziliensis MHOM/CO/87/UA301 assessed as increase in fluorescence at 6 uM up to 1400 seconds using rhodamine 123 by spectrofluorimeter analysis; format: functional, organism-based
Summary of the method: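 Fluorescence (ex 488, em 530 nm) was followed in a spectrofluorimeter at 29 °C under continuous agitation. FCCP served as protonophore comparator.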

Leishmania braziliensis [9] = test: Effect on sterol biosynthesis in Leishmania (V.) braziliensis MHOM/CO/87/UA301 assessed as endogenous squalene level at 6 uM (reference value: 22.7 +/- 0.12%)
Leishmania braziliensis [10] = test: Induction of acidocalcisomes alkalinization in Leishmania (V.) braziliensis MHOM/CO/87/UA301 at 1 uM up to 1400 seconds using acridine orange staining; format: functional, organism-based

`c1ccc2nc(-c3ccc4c(c3)OCO4)ccc2c1` gave an IC50 (Leishmania braziliensis [1]) of at least 50 µM.

Molecule `CCc1ccc2nc(-c3ccccc3)ccc2c1` has a mass % of sterol at 6 µM (Leishmania braziliensis [2]) of 23.4%, a mass % of sterol at 6 µM (Leishmania braziliensis [3]) of 12.3% and an EC50 (Leishmania braziliensis [4]) of 20 µM. For the same molecule, the IC50 (Leishmania braziliensis [1]) was at most 50 µM, the Activity [5] was “Non-toxic” and the Activity (Leishmania braziliensis [6]) was “Active”. The IC50 [7] was at least 200 µM, the Activity (Leishmania braziliensis [8]) was “Active” and the mass % of sterol at 6 µM (Leishmania braziliensis [9]) was 64.3%.

For `CCc1ccc2nc(-c3ccc4c(c3)OCO4)ccc2c1`, the IC50 (Leishmania braziliensis [1]) was at least 50 µM.

With `CO[C@@H]1C[C@@H](C[C@H]2CC[C@H](C)[C@H]([C@@H](C)C(=O)O)O2)O[C@]2(O[C@](C)([C@H]3CC[C@@](C)([C@@H]4O[C@@H]([C@H]5O[C@@](O)(CO)[C@H](C)C[C@@H]5C)C[C@@H]4C)O3)C[C@H]2C)[C@@H]1C` the Activity (Leishmania braziliensis [10]) was “Active”.

For `COc1ccc2nc(-c3ccc4c(c3)OCO4)ccc2c1`, the IC50 (Leishmania braziliensis [1]) was at least 50 µM.

`Cc1cc(C)c2ccc(-c3ccc4c(c3)OCO4)nc2c1` showed an IC50 (Leishmania braziliensis [1]) of at least 50 µM.

With `CCN(CC)CCCCCCNc1cc(OC)cc2c(C)ccnc12` [SITAMAQUINE] the IC50 (Leishmania braziliensis [1]) was at most 50 µM and the IC50 [7] was at most 100 µM.

With `Cc1cc(C)c2ccc(-c3ccccc3)nc2c1` the IC50 (Leishmania braziliensis [1]) was at most 50 µM and the IC50 [7] was at most 100 µM.

With `CCCCCCCCCCCCCCCCOP(=O)([O-])OCC[N+](C)(C)C` [MILTEFOSINE] the IC50 (Leishmania braziliensis [1]) was at most 50 µM and the IC50 [7] was at least 200 µM.

For `Cc1ccc2nc(-c3ccc4c(c3)OCO4)ccc2c1`, the IC50 (Leishmania braziliensis [1]) was at least 50 µM.
